How the values were obtained:
Type in all cases: functional
Rattus norvegicus [1] = organism: Rattus norvegicus; experiment: Stimulation of luteinizing hormone release in ovariectomized rat at 1000 ng pretreated with estrogen and progesterone by radioimmunoassay relative to LH-RH
Procedure, shortened: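 Ovariectomized rats primed with estrogen and progesterone received peptide at 250 and 1000 ng, with saline and synthetic LH-RH (2.5 and 10 ng) as references. Serum LH was measured by radioimmunoassay. Activity is expressed as % of synthetic LH-RH (taken as 100) with 95% confidence limits.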

Rattus norvegicus [2] = organism: Rattus norvegicus; experiment: Stimulation of luteinizing hormone release in ovariectomized rat assessed as serum luteinizing hormone level at 250 ng pretreated with estrogen and progesterone by radioimmunoassay relative to control
Procedure, shortened: (§1)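 Ovariectomized rats pretreated with estrogen and progesterone, then given peptide at two doses (250 and 1000 ng). Saline alone and synthetic LH-RH at 2.5 and 10 ng served as comparators. Serum LH was measured by radioimmunoassay and reported in ng/mL ± SE.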

Rattus norvegicus [3] = organism: Rattus norvegicus; experiment: Stimulation of luteinizing hormone release in ovariectomized rat assessed as serum luteinizing hormone level at 1000 ng pretreated with estrogen and progesterone by radioimmunoassay relative to control; procedure, shortened: as §1

CC(C)C[C@@H]1NC(=O)[C@@H](C)NC(=O)[C@H](Cc2ccc(O)cc2)NC(=O)[C@H](CO)NC(=O)[C@H](Cc2c[nH]c3ccccc23)NC(=O)[C@H](Cc2cnc[nH]2)NC(=O)CCCCCNC(=O)CNC(=O)[C@@H]2CCCN2C(=O)[C@H](CCCNC(=N)N)NC1=O
Activity (Rattus norvegicus [1]): 0.65%
Activity (Rattus norvegicus [2]): 151.02 ng/mL
Activity (Rattus norvegicus [3]): 315.81 ng/mL

CC(C)C[C@@H]1NC(=O)[C@@H](C)NC(=O)[C@H](Cc2ccc(O)cc2)NC(=O)[C@H](CO)NC(=O)[C@H](Cc2c[nH]c3ccccc23)NC(=O)[C@H](Cc2cnc[nH]2)NC(=O)CCNC(=O)CNC(=O)[C@@H]2CCCN2C(=O)[C@H](CCCNC(=N)N)NC1=O
Activity (Rattus norvegicus [1]): 1.2%
Activity (Rattus norvegicus [2]): 206.67 ng/mL
Activity (Rattus norvegicus [3]): 364.59 ng/mL

CC(C)C[C@H](NC(=O)[C@@H](C)NC(=O)[C@H](Cc1ccc(O)cc1)NC(=O)[C@H](CO)NC(=O)[C@H](Cc1c[nH]c2ccccc12)NC(=O)[C@H](Cc1cnc[nH]1)NC(=O)CCN)C(=O)N[C@@H](CCCNC(=N)N)C(=O)N1CCC[C@H]1C(=O)NCC(=O)O
Activity (Rattus norvegicus [1]): <0.01%
Activity (Rattus norvegicus [2]): 80.74 ng/mL
Activity (Rattus norvegicus [3]): 65.69 ng/mL
